Experimental data of several laboratories.
Protocols differ between the studies behind these lines.
Target: Bone morphogenetic protein receptor type-1B (BMPR1B, Homo sapiens, UniProt O00238)

Structure (SMILES)	assay	conditions	measurement	result
CC(C)(O)[C@H]1CC[C@H](Nc2ccc3ncc(-c4cccc(C(F)(F)F)c4)n3n2)CC1	enzyme activity, inhibitor	1 µM	remaining activity	147%
Cc1cnc(NC2CCOCC2)nc1-n1cnc(C(=O)NC(CN)c2cc(F)cc(Cl)c2)c1 (stereo not shown)	enzyme activity, inhibitor, radiometric	1 µM	remaining activity	106%
CNC(=O)c1ccc(Nc2ncc(C(F)(F)F)c(NCc3nccnc3N(C)S(C)(=O)=O)n2)cc1	cell-free assay, competition with immobilised ligand	0.1 µM	remaining binding	65%
Nc1ncnc2occ(-c3ccc(NC(=O)Nc4cc(C(F)(F)F)ccc4F)cc3)c12	cell-free assay	20 µM	remaining signal	37%
CN1CC(Oc2cnc(C#N)cc2-c2ccn3nc(NC(=O)C4CC4)cc3c2)C1	enzyme activity, inhibitor	1 µM	inhibition	-1%
Cc1ccc(NC(=O)c2ccc(C)c(C(F)(F)F)c2)cc1C#Cc1nn(C2CCC(O)CC2)c2ncnc(N)c12 (stereo not shown)	cell-free assay	10 µM	remaining signal	18%
Cc1sc(C(=O)NC2COC2)cc1-n1cc(NC(=O)Nc2c(F)cccc2Cl)cn1	enzyme activity, inhibitor	10 µM	remaining activity	104%
N#Cc1ccc(Nc2ccc3[nH]c(=O)[nH]c3c2)c(Cl)c1	cell-free assay, competition with immobilised ligand	1 µM	remaining binding	100%
COc1cc(Cl)c(C(=O)N[C@@H](CN[C@H]2CC[C@@H](N)CC2)Cc2ccc(C#N)cc2)cc1-c1ccc(CN[C@H](C)c2ccc(C)cc2)o1	enzyme activity, inhibitor	1 µM	remaining activity	101%
Cc1cc(NC(=O)c2cccc3cc(-c4cccc5[nH]nc(N)c45)ccc23)ccc1F	enzyme activity, inhibitor	0.1 µM	activity vs control	100%
Cc1ccc(C(=O)Nc2ccc(CN3CCN(C)CC3)c(C(F)(F)F)c2)cc1C#Cc1cnc2cccnn12	enzyme activity	23.5 nM	remaining activity	96%
O=C(Nc1cnn(-c2csc(C(=O)NC3COC3)c2)c1)Nc1ccccc1Cl	enzyme activity, inhibitor	5 µM	remaining activity	109%
C[C@@H]1CCN(c2nccc(-c3cnn4ncccc34)n2)C1	binding	1 µM	remaining binding	68%
